Experimental data published in ChEMBL document CHEMBL2177052, “Rapid and efficient synthesis of a novel series of substituted aminobenzosuberone derivatives as potent, selective, non-peptidic neutral aminopeptidase inhibitors” (Bioorg Med Chem, 2012).
pKi: −log10 of the molar value.

Key:
[1] = target: T1, Leukotriene A-4 hydrolase (Homo sapiens, UniProt P09960); experiment: Competitive inhibition of human recombinant LTA4H using alanine-p-nitroanilide as substrate by spectrophotometric analysis
T1 sequence (P09960 whole entry): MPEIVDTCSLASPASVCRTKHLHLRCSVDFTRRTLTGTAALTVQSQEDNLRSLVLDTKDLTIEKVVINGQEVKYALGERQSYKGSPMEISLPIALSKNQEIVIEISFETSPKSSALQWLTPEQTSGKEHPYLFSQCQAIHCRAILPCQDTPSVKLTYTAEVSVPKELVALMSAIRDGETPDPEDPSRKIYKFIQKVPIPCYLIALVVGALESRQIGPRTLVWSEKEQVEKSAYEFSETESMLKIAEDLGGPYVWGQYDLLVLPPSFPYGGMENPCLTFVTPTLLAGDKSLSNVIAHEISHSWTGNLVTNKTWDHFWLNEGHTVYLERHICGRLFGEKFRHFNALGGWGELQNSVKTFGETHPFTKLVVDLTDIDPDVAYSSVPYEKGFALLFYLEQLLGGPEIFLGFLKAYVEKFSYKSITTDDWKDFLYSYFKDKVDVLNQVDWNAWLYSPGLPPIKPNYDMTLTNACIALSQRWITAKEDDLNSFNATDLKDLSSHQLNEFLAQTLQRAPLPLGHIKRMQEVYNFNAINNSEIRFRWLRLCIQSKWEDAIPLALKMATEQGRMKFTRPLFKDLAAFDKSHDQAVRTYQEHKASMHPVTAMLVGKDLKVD
Procedure, shortened: (§1)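 Human LTA4H, 5 µg per assay, in 10 mM Tris–HCl pH 7.5 with 0.1 mM KCl. Alanine-p-nitroanilide used as substrate (Km 2 mM). Enzyme added last to start the 1 ml reaction at 30 °C. Release of p-nitroanilide followed continuously at 405 nm for initial rates. Ki from Dixon plots assuming rapid-equilibrium kinetics.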

Aminopeptidase N [2] = target: T2, Aminopeptidase N (Sus scrofa, UniProt P15145); experiment: Competitive inhibition of pig APN using L-leucine-p-nitroanilide as substrate by Dixon-plot analysis
T2 sequence (P15145 whole entry): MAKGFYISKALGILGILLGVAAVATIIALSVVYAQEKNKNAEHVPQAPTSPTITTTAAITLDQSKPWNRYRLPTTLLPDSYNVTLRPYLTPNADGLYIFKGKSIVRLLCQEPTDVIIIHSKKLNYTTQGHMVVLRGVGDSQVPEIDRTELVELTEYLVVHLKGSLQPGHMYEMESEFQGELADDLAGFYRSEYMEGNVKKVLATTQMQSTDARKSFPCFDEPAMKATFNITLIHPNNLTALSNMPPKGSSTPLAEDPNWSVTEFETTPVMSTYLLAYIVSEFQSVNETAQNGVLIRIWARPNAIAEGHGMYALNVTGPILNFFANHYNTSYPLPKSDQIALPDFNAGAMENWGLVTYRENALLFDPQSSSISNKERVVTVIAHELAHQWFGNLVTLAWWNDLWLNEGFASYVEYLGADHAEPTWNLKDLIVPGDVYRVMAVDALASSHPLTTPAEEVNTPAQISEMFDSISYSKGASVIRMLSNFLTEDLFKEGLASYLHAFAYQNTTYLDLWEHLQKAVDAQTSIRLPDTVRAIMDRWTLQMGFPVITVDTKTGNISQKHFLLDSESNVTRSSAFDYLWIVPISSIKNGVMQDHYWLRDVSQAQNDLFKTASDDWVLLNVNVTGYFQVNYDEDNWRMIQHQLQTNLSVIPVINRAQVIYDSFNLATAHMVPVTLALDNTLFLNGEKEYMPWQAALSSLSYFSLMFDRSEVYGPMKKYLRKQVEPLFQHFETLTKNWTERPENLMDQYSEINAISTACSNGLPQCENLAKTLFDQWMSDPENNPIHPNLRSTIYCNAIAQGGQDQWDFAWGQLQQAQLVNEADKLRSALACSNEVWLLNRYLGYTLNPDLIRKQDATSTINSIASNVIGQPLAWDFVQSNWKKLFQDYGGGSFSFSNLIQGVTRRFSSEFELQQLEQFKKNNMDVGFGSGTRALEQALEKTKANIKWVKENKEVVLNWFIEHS

Cytosol aminopeptidase [3] = target: T3, Cytosol aminopeptidase (Bos taurus, UniProt P00727); experiment: Competitive inhibition of bovine LAPc using L-leucine-p-nitroanilide as substrate by spectrophotometric analysis
T3 sequence (P00727 whole entry): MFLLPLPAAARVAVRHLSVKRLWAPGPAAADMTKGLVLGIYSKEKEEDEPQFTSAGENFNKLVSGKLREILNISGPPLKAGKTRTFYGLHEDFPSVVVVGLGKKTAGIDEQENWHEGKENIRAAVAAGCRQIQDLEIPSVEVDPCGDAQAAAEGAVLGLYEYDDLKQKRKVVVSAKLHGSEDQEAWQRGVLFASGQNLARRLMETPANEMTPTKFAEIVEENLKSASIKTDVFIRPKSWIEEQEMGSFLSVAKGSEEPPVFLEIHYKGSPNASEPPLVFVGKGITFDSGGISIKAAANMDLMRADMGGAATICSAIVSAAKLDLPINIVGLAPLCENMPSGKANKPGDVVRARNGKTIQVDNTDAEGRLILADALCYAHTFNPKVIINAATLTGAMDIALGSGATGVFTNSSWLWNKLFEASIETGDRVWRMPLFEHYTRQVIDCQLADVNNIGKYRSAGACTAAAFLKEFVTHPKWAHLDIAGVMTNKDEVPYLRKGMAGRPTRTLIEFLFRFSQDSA
Procedure, shortened: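 Cytosolic leucine aminopeptidase from bovine kidney, 20 Units per assay, in 0.1 M Tris–HCl pH 8.0 with 0.1 mM ZnCl2, 5 mM MnCl2 and 1 M KCl. Km for L-leucine-p-nitroanilide 2 mM. Reaction started by adding enzyme to 1 ml medium at 30 °C. p-Nitroanilide release followed continuously at 405 nm (ε = 10,800 M-1 cm-1) for initial velocities. Ki taken from Dixon plots.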

Cytosol aminopeptidase [4] = target: T3, Cytosol aminopeptidase; experiment: Competitive inhibition of bovine LAPc using L-leucine-p-nitroanilide as substrate by Dixon-plot analysis
Aminopeptidase N [5] = target: T2, Aminopeptidase N; experiment: Competitive inhibition of pig APN using L-leucine-p-nitroanilide as substrate by spectrophotometric analysis
Procedure, shortened: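 Porcine kidney aminopeptidase-N, 1 mUnit per assay, in 0.02 M Tris–HCl pH 7.5 at 30 °C. L-Leucine-p-nitroanilide substrate, Km 0.2 mM. Enzyme addition starts the reaction. Continuous 405 nm read of p-nitroanilide release. Ki from Dixon plots for rapid-equilibrium inhibitors. For slow-binding inhibitors, progress curves were run with 3 nM enzyme and substrate at Km, steady state reached after 1.5 h, and Ki taken from Morrison plots.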

[6] = target: T1, Leukotriene A-4 hydrolase; experiment: Competitive inhibition of human recombinant LTA4H using alanine-p-nitroanilide as substrate by Dixon-plot analysis; procedure, shortened: as §1
Aminopeptidase N [7] = target: Aminopeptidase N (Homo sapiens, UniProt P15144)
Chain of Aminopeptidase N (Homo sapiens, UniProt P15144) (P15144 whole entry): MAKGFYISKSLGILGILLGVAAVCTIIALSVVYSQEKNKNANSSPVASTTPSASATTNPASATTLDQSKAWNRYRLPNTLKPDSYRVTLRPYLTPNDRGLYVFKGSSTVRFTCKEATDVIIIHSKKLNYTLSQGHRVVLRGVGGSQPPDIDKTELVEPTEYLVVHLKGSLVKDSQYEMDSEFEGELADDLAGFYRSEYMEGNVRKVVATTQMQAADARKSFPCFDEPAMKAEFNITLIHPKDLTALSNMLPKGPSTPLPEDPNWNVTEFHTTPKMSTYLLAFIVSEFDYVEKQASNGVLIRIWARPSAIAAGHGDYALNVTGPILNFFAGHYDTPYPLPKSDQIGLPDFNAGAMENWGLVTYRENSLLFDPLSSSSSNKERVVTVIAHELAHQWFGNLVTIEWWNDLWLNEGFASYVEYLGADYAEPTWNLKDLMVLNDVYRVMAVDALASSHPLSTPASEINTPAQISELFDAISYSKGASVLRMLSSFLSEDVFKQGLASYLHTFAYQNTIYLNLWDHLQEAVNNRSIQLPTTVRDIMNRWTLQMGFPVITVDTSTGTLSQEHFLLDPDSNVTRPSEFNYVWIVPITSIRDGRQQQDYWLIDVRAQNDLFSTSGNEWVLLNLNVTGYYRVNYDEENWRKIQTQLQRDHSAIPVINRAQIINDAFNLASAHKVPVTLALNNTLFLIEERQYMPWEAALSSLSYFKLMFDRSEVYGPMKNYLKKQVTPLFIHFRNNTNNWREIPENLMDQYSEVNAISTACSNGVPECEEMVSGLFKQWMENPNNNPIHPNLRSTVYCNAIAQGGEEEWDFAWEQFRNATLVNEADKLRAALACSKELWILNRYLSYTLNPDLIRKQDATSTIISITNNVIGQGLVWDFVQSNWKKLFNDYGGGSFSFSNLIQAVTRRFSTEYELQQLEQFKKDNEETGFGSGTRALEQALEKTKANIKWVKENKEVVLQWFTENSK

SMILES	pKi [1]	pKi (Aminopeptidase N [2])	pKi (Cytosol aminopeptidase [3])	pKi (Cytosol aminopeptidase [4])	pKi (Aminopeptidase N [5])	pKi [6]	pKi (Aminopeptidase N [7])
N[C@H]1CCc2ccccc2[C@@H](CCc2ccccc2)C1=O (racemic)	< 4.00	4.66	< 4.00				
N[C@H]1CCc2ccccc2[C@H](F)C1=O (racemic)	< 3.00	6.52	< 3.00				
N[C@H]1CCc2ccccc2[C@@H](CCCc2ccccc2)C1=O (racemic)	< 4.00	4.92	< 4.00				
N[C@H]1CCc2ccccc2/C(=C/c2ccccc2)C1=O		4.10				3.42	
N[C@H]1CCc2ccccc2CC1=O	< 3.00	6.00	< 3.00				6.00
NC1Cc2ccccc2CC1=O (stereo not given)			< 3.00				
N[C@H]1CCc2ccccc2[C@@H](Sc2ccccc2)C1=O (racemic)	< 4.00		< 4.00		7.22		
N[C@H]1CCc2ccccc2[C@H](Sc2ccccc2)C1=O (racemic)	< 4.00		< 4.00		7.22		

Second part, led by results:

pKi [1]	pKi (Aminopeptidase N [2])	pKi (Cytosol aminopeptidase [3])	pKi (Cytosol aminopeptidase [4])	pKi (Aminopeptidase N [5])	pKi [6]	SMILES	pKi (Aminopeptidase N [7])
< 4.00			4.40	7.08		N[C@H]1CCc2ccccc2[C@H](SCc2ccccc2)C1=O (racemic)	
	4.06				3.33	N[C@H]1CCc2ccccc2[C@H](CCc2ccccc2)C1=O (racemic)	
< 4.00	4.89	< 4.00				N[C@H]1CCc2ccccc2[C@@H](Cc2ccccc2)C1=O (racemic)	
